Screens as filed in PubChem.
An excerpt weighted towards active compounds, which were near 1.1% of everything screened.
CaV13 FRET inh – Disruptors of the CACNA1D IQ motif to Ca2+-dependent inactivation inhibitor domain association, primary screening, Förster resonance energy transfer in intact living …. HEK cells, CFP/YFP FRET ICDI-IQ, plate reader, 10 min; percent FRET-ratio fall versus neutral wells. inhibition, % at 12.3 µM. 0.098% of 340,000 active;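 active = mean replicate inhibition of at least 30% and at least 1% of replicates passing that level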;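 note: 0% = median of the neutral control wells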
GRK2 aptamer HTS – inhibitors of human GRK2 displacing RNA aptamer | inhibition of aptamer binding, % at 10 µM | AID 488847 | bead flow cytometry, FAM-aptamer displacement from GRK2 | 0.59% of 330,000 active | P25098;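 active = inhibition of aptamer binding above 40%, roughly 3 SD of noise, on plates passing a quality check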;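 note: median bead fluorescence of bound FAM aptamer so fluorescent compounds give negative values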
Target sequence (P25098 whole entry, looked up): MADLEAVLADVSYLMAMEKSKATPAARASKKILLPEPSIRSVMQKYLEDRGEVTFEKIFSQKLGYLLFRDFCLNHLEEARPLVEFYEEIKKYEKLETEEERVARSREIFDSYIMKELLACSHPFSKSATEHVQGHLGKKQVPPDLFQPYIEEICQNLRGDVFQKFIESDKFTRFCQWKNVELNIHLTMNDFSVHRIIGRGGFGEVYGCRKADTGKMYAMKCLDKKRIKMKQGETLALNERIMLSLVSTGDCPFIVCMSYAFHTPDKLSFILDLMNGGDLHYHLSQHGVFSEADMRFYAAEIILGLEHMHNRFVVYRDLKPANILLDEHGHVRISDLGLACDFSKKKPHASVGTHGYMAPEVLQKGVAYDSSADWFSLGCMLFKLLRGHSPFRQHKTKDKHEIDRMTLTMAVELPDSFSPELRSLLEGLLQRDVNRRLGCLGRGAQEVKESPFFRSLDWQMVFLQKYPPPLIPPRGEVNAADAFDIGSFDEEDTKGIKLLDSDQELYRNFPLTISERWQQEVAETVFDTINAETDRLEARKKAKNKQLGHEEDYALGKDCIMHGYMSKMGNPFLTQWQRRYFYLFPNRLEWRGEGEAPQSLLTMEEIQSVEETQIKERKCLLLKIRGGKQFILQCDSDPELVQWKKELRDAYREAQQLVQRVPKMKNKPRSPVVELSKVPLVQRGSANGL
procasp7 counter – activates human procaspase-7, counter-screen for procaspase-3 activators. recombinant procaspase-7, Ac-DEVD-pNA absorbance 405 nm; D23A/D198A/D206A triple mutant, cannot self-cleave; scale: DMSO 0, 5 µM enzyme 100. 0.093% of 330,000 active. activation, % at 8.5 µM. P55210;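 active = percent activation above the screen-wide mean plus 3 SD, cut at about 25% in these data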
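Replicates: singlicate. Assay system: Procaspase-7 triple mutant (PC-7 D3A). Signal: 405 nm absorbance of p-nitroaniline. Times: 1 h preincubation, 2 h reaction. Buffer or medium: Zinc-free HEPES pH 7.4 with 300 mM NaCl, 0.01% Triton X-100. Also added: DEVD-pNA substrate. Benchmarks: DMSO wells as 0%, DMSO with 5 µM added PC-7 as 100%.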
aDG glyco act – increases alpha dystroglycan glycosylation | Pro5-aDG cells, alpha-DG glycosylation AlphaScreen (IIH6); 0% Pro5, 100% B10-LARGE cell signal | AID 624168 | 0.22% of 360,000 active | activation, % at 10 µM;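 active = activation of at least 8% versus controls, or a plate z-score of at least 8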;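 note: Pro5 are CHO cells carrying HIG-tagged alpha-DG that lacks glycosylation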
proCasp3 act – procaspase-3 (human) activation | activation, % at 8.5 µM | recombinant procaspase-3 D3A, Ac-DEVD-pNA absorbance 405 nm | 0.11% of 330,000 active | AID 463141;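 active = activation above the mean of all tested compounds plus 3 SD, cut at about 21% in these data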;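 note: 0% = DMSO alone and 100% = DMSO wells spiked with extra 5 µM PC-3 D3A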
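Test system: Procaspase-3 D3A mutant; medium: Zinc-free HEPES/NaCl buffer with 0.01% Triton X-100 at pH 7.4; reagent: DEVD-pNA substrate; doses: one concentration, 8.5 µM nominal, 0.8% DMSO; times: 1 h preincubation plus 2 h reaction at 25 °C; signal: Epi-absorbance at 405 nm of released p-nitroaniline, 0 and 120 min; replicates: singlicate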
T cell modulator – T cell immune modulation candidate. AID 2052. 2C CD8+ T cell-vesicle binding, flow cytometry; stronger effect = lower value. 0.068% of 330,000 active. response (vesicle binding), % at 7 µM;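 active = response, share of CD8 T cells binding vesicles, and their 90th percentile fluorescence all below set limits, cut at about 80% in these data, passing the limit was not always enough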;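 note: values below 100% mean blocked vesicle binding to the CD8+ T cells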
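System: murine 2C transgenic CD8+ T lymphocytes; also added: QL9-loaded Drosophila micro-vesicles; times: binding 1.5 h at 37 °C; measured by: flow cytometry, PE anti-B7-1 (FL2) versus Alexa647 anti-CD8 (FL8), PFA-fixed; control set: Peptide-free naked vesicles (low) and QL9 vesicles with 0.7% DMSO vehicle (high)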
GRK2 CP1 – human GRK2 inhibition confirmation, cherry pick 1; shares compounds with GRK2 aptamer HTS; bead-bound GRK2, FAM-aptamer displacement, flow cytometry; aptamer displacement, % at 10 µM; 4% of 2,000 active; AID 504451;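 active = aptamer displacement above 40%, near three times the noise of non-fluorescent compounds, on plates passing quality checks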;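 note: negative values mostly reflect intrinsic compound fluorescence rather than true enhancement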
Aptamer quench SP – aptamer fluorescence quenching in GRK2 counter-screen; shares compounds with GRK2 aptamer HTS; Carboxyfluorescein RNA aptamer on beads, flow cytometry quenching; stronger effect = lower value; fluorescence response (% of DMSO), % at 10 µM; 2,000 tested, under 10 active; AID 504580;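 active = compounds that quench the bead-bound fluorescent RNA probe, cutting fluorescence to under half of the solvent control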;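 note: counterscreen run without GRK2 so only probe quenching by compound is measured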
GRK2 CP2 – confirmation of human GRK2 inhibitors binding RNA aptamer site; shares compounds with GRK2 aptamer HTS; bead-bound GRK2, FAM-aptamer displacement, flow cytometry; inhibition of aptamer binding, % at 10 µM; 360 tested, under 10 active; AID 504782;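 active = inhibition of aptamer binding above 40%, about triple the noise seen with nonglowing compounds, on plates passing quality control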;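 note: negative values mostly come from compounds that fluoresce themselves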
FAM quench SP – quenches fluorescent RNA aptamer, GRK2 hit artifact | shares compounds with GRK2 aptamer HTS | AID 588494 | fluorescence response vs DMSO, % at 10 µM | carboxyfluorescein RNA aptamer beads, flow cytometry quenching; stronger effect = lower value | 360 tested, under 10 active;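 active = response vs DMSO under 50%, meaning signal dropped by over half, treated as fluorescence quencher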;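 note: labelled aptamer on streptavidin beads without GRK2 as a quench counter-screen; 100% = bead fluorescence of DMSO wells and lower means quenching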
The depositor's hits bear a star; i = inactive; / = no result given.

SMILES	CaV13 FRET inh	GRK2 aptamer HTS	procasp7 counter	aDG glyco act	proCasp3 act	T cell modulator	GRK2 CP1	Aptamer quench SP	others
CCS(=O)(=O)Nc1cc2c3c(c1)CCN3C(=O)CC2	-3	45*	1	0	-2	554	5	102
CCC(CC)=NNc1ccc([N+](=O)[O-])cc1[N+](=O)[O-]	-14	61*	-2	0	5	109	2	94
Cc1c(CCC(=O)O)c(=O)oc2cc3occ(C(C)(C)C)c3cc12	-2	0	5	0	9	349	/	/
CCCCn1nnnc1C(c1ccccc1)N1CCN(C(=O)c2ccco2)CC1 (stereo not drawn)	-7	/	/	0	/	/	/	/
CCc1cccc(C)c1NC(=O)CSc1n[nH]c(N)n1	-2	100*	-4	0	13	357	-4	100
CSc1ccc(C=O)cc1	/	73*	7	0	16	968	-14	93
CC1(C(=O)N2CC3(CC(c4cccc(NC(=O)CC(c5ccccc5)c5ccccc5)c4)=NO3)C[C@@H]2C(N)=O)CC1 (stereo partly drawn)	-16	0	1	0	2	721	/	/	GRK2 CP2=6;FAM quench SP=99
CCCCN(C)CCCNC(=O)c1cn(CC)c2ccc(S(=O)(=O)N3CCc4ccccc4C3)cc2c1=O	-2	2	4	5	9	551	/	/
C[C@H]1CN(C(=O)OC(C)(C)C)CCN1c1ccc(N2CCS(=O)(=O)CC2)c(C#N)c1	-9	/	/	/	/	/	/	/
c1ccc(CCc2ccncc2)cc1	-4	66*	1	0	5	330	2	95
COC(=O)C(NC(=O)c1ccco1)(Nc1cc(C)ccn1)C(F)(F)F (stereo not drawn)	9	2	12	0	3	212	/	/
COc1ccc(C(=O)/C=C2/Sc3cc4c(cc3N2C)OCO4)cc1	-1	0	-2	0	-5	213	/	/
COc1ccc(SCC(=O)Nc2ccccc2Cl)cc1	-4	65*	7	0	4	159	/	/	GRK2 CP2=3;FAM quench SP=101
CC(C)CNC(=S)N1CCN(c2nc3ccccc3s2)CC1	-4	42*	4	1	7	621	0	98
O=C(CSc1nc2ccccc2c(=O)n1-c1ccccc1)N1CCC1	-4	2	8	0	-3	320	/	/
CCCn1cc(CCC(=O)Nc2ccc(Oc3cccnc3)cc2)c2ccccc21	-11	/	/	/	/	/	/	/
CCOc1ccc(C(C)NC(=O)Cc2ccccc2F)cc1OCC (stereo not drawn)	-1	68*	-4	0	12	273	0	100
Cc1ccc(S(=O)(=O)Oc2ccc(/C=C(/NC(=O)c3ccccc3)C(=O)NCC(=O)O)cc2)cc1	-5	1	-30	0	-29	112	/	/
Cc1cccn2c(=O)c3cc(C#N)c(=O)n(-c4c(C)n(C)n(-c5ccccc5)c4=O)c3nc12	-4	7	-8	0	-13	i	/	/
COCC1CN(CCc2ccc(F)cc2)S(=O)(=O)c2c(F)cccc2O1 (stereo not drawn)	-6	/	/	/	/	/	/	/
CCOc1ccc(NC(=O)CSc2ccc3nnc(-c4cccnc4)n3n2)cc1	-9	41*	5	0	-2	594	/	/	GRK2 CP2=-1;FAM quench SP=100
COC(=O)c1cccc(C23CC4(C2)[C@H](CN(CC2CCCCC2)[C@@H]4c2ccccc2)C3c2ccccc2)c1 (stereo partly drawn)	-9	85*	1	0	0	337	-8	100
CCOC(=O)/C(C#N)=c1/s/c(=C2\C=Cc3ccccc3N2CC)c(=O)n1CC	-4	65*	1	0	-13	200	-20	101
CC(C)CN(C(=O)CSc1ncnc2ccccc12)C1CCS(=O)(=O)C1 (stereo not drawn)	-3	5	15	0	2	361	/	/
S=C(NCC1CCCO1)NC1CC1 (stereo not drawn)	-6	87*	4	0	2	403	3	101
SMILES	CaV13 FRET inh	GRK2 aptamer HTS	procasp7 counter	aDG glyco act	proCasp3 act	T cell modulator	GRK2 CP1	Aptamer quench SP	others
CC(Oc1cccnc1[N+](=O)[O-])C(=O)N1CCc2ccccc21 (stereo not drawn)	-7	33	-3	0	-2	403	2	104
CSC1=NC(=O)/C(=C/c2ccc(SC)cc2)S1	-19	58*	-6	0	-15	0	2	103
Cc1cc(C)cc(NC(=O)CCCCCN2C(=O)[C@@H]3Cc4ccccc4CN3C2=O)c1	-3	0	4	0	5	380	/	/
Nc1ccc2nn(-c3cccc4ccccc34)nc2c1	-4	0	5	4	5	332	/	/
C=CCn1c(NC(=O)c2ccccc2Cl)c(C#N)c2nc3ccccc3nc21	9	43*	-15	0	-28	123	1	101
O=C(CCNS(=O)(=O)c1ccc(Br)cc1)NC1CCCCC1	-4	0	-1	0	-10	i	/	/
CCNc1ccc(S(=O)(=O)NCCN(C)C)cc1[N+](=O)[O-]	-6	3	2	0	11	163	/	/
N#Cc1c(NC(=O)Cn2nc(C(F)(F)F)c3c2CCCC3)sc2c1CCC2	-7	2	-16	0	-12	i	/	/
CCOC(=O)C1(CCc2ccccc2)CCN(C(=O)CN2C(=O)CSC2=O)CC1	-5	92*	3	0	1	279	-5	99
O=C(Nc1cc([N+](=O)[O-])ccc1O)c1cccc(NC(=O)c2ccco2)c1	0	78*	-9	0	-7	230	1	103
O=S1(=O)C=C(Sc2ccc(Cl)cc2)c2ccccc2C1Cc1ccc(F)cc1 (stereo not drawn)	-5	/	/	/	/	/	/	/
